Measurements: ChEMBL document CHEMBL3994637, “Broad spectrum anti-infective properties of benzisothiazolones and the parallels in their anti-bacterial and anti-fungal effects” (Bioorg Med Chem Lett, 2017)
In brackets after ≈: the same amount, converted by molar mass.

Columns and labels:
Escherichia coli = assay: Antibacterial activity against Escherichia coli ATCC 9637 by broth microdilution method; type: functional; conditions: W
In short: (§1)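 Bacteria were tested by the NCCLS method in Mueller Hinton broth, with gentamicin and norfloxacin as reference drugs.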

Pseudomonas aeruginosa = assay: Antibacterial activity against Pseudomonas aeruginosa ATCC BAA-427 by broth microdilution method; type: functional; in short: as §1
Aspergillus fumigatus = assay: Anti-fungal activity against Aspergillus fumigatus after 48 hrs by broth microdilution method; type: functional
Candida parapsilosis = assay: Anti-fungal activity against Candida parapsilosis ATCC 22019 after 48 hrs by broth microdilution method; type: functional; conditions: Lodderomyces parapsilosis, ATCC 22019, 48 h
Plasmodium falciparum = assay: Antimalarial activity against chloroquine-sensitive Plasmodium falciparum 3D7 after 72 hrs by SYBR Green-1 staining based fluorescence assay; type: functional; conditions: 3D7, 72 h
Staphylococcus aureus [1] = assay: Antibacterial activity against Staphylococcus aureus ATCC 29213 by broth microdilution method; type: functional
Klebsiella pneumoniae = assay: Antibacterial activity against Klebsiella pneumoniae ATCC 27736 by broth microdilution method; type: functional; in short: as §1
Staphylococcus aureus [2] = assay: Antibacterial activity against methicillin-resistant Staphylococcus aureus ATCC 700699 by broth microdilution method; type: functional; conditions: Mu50
Sporothrix schenckii = assay: Anti-fungal activity against Sporothrix schenckii after 48 hrs by broth microdilution method; type: functional
Staphylococcus aureus [3] = assay: Antibacterial activity against Staphylococcus aureus ATCC 25923 by broth microdilution method; type: functional
Staphylococcus aureus [4] = assay: Antibacterial activity against gentamicin-resistant Staphylococcus aureus ATCC 33592 by broth microdilution method; type: functional
[5] = tested on: Trichophyton mentagrophytes; assay: Anti-fungal activity against Trichophyton mentagrophytes after 48 hrs by broth microdilution method; type: functional
Candida albicans = assay: Anti-fungal activity against Candida albicans after 48 hrs by broth microdilution method; type: functional
Cryptococcus neoformans = assay: Anti-fungal activity against Cryptococcus neoformans after 48 hrs by broth microdilution method; type: functional
[6] = Cytotoxicity against monkey Vero C1008 cells after 72 hrs by MTT assay; type: cell-based; conditions: chlorocebus sabaeus

| SMILES | MIC (Escherichia coli) | MIC (Pseudomonas aeruginosa) | MIC (Aspergillus fumigatus) | MIC (Candida parapsilosis) | IC50 (Plasmodium falciparum) | MIC (Staphylococcus aureus [1]) | MIC (Klebsiella pneumoniae) | MIC (Staphylococcus aureus [2]) | MIC (Sporothrix schenckii) | MIC (Staphylococcus aureus [3]) | MIC (Staphylococcus aureus [4]) | MIC [5] | MIC (Candida albicans) | MIC (Cryptococcus neoformans) | IC50 (Escherichia coli) | IC50 (Pseudomonas aeruginosa) | IC50 (Aspergillus fumigatus) | IC50 (Candida parapsilosis) | IC50 (Staphylococcus aureus [1]) | IC50 (Klebsiella pneumoniae) | other results |
| --- | --- | --- | --- | --- | --- | --- | --- | --- | --- | --- | --- | --- | --- | --- | --- | --- | --- | --- | --- | --- | --- |
| O=c1c2ccccc2sn1-c1cccc(F)c1 | > 50 µg/mL | > 50 µg/mL | 25 µg/mL (≈ 102 µM) | 12.5 µg/mL (≈ 51 µM) | > 2 µM | 12.5 µg/mL (≈ 51 µM) | > 50 µg/mL | 6.25 µg/mL (≈ 25.5 µM) | 12.5 µg/mL (≈ 51 µM) | 6.25 µg/mL (≈ 25.5 µM) | 6.25 µg/mL (≈ 25.5 µM) | 12.5 µg/mL (≈ 51 µM) | 12.5 µg/mL (≈ 51 µM) | 12.5 µg/mL (≈ 51 µM) | – | – | – | – | – | – | – |
| O=c1c2ccccc2sn1-c1cccc(Cl)c1 | > 50 µg/mL | > 50 µg/mL | 25 µg/mL (≈ 95.5 µM) | 25 µg/mL (≈ 95.5 µM) | > 2 µM | 6.25 µg/mL (≈ 23.9 µM) | > 50 µg/mL | 3.12 µg/mL (≈ 11.9 µM) | 12.5 µg/mL (≈ 47.8 µM) | 6.25 µg/mL (≈ 23.9 µM) | 6.25 µg/mL (≈ 23.9 µM) | 12.5 µg/mL (≈ 47.8 µM) | 25 µg/mL (≈ 95.5 µM) | 12.5 µg/mL (≈ 47.8 µM) | – | – | – | – | – | – | – |
| O=c1c2ccccc2sn1-c1cccc(C(F)(F)F)c1 | > 50 µg/mL | > 50 µg/mL | 25 µg/mL (≈ 84.7 µM) | 25 µg/mL (≈ 84.7 µM) | > 2 µM | 6.25 µg/mL (≈ 21.2 µM) | > 50 µg/mL | 6.25 µg/mL (≈ 21.2 µM) | 12.5 µg/mL (≈ 42.3 µM) | 6.25 µg/mL (≈ 21.2 µM) | 6.25 µg/mL (≈ 21.2 µM) | 12.5 µg/mL (≈ 42.3 µM) | 25 µg/mL (≈ 84.7 µM) | 12.5 µg/mL (≈ 42.3 µM) | – | – | – | – | – | – | – |
| O=c1c2ccccc2sn1-c1ccccc1I | > 50 µg/mL | > 50 µg/mL | 50 µg/mL (≈ 142 µM) | 25 µg/mL (≈ 70.8 µM) | > 2 µM | 12.5 µg/mL (≈ 35.4 µM) | > 50 µg/mL | 25 µg/mL (≈ 70.8 µM) | 25 µg/mL (≈ 70.8 µM) | 12.5 µg/mL (≈ 35.4 µM) | 12.5 µg/mL (≈ 35.4 µM) | 25 µg/mL (≈ 70.8 µM) | 25 µg/mL (≈ 70.8 µM) | 25 µg/mL (≈ 70.8 µM) | – | – | – | – | – | – | – |
| O=c1c2ccccc2sn1C1CCCCC1n1sc2ccccc2c1=O (centres undefined) | > 50 µg/mL | > 50 µg/mL | > 50 µg/mL | > 50 µg/mL | > 2 µM | 3.7 µg/mL (≈ 9.67 µM) | > 50 µg/mL | 2.3 µg/mL (≈ 6.01 µM) | > 50 µg/mL | 3.4 µg/mL (≈ 8.89 µM) | – | > 50 µg/mL | > 50 µg/mL | > 50 µg/mL | > 50 µg/mL | > 50 µg/mL | > 50 µg/mL | > 50 µg/mL | 2.5 µg/mL (≈ 6.54 µM) | > 50 µg/mL | IC50 (Staphylococcus aureus [2]): 1.4 µg/mL (≈ 3.66 µM); IC50 (Sporothrix schenckii): > 50 µg/mL; IC50 (Staphylococcus aureus [3]): 3.2 µg/mL (≈ 8.37 µM); IC50 [5]: > 50 µg/mL; IC50 (Candida albicans): > 50 µg/mL; IC50 (Cryptococcus neoformans): > 50 µg/mL |
| COc1ccccc1-n1sc2ccccc2c1=O | > 50 µg/mL | > 50 µg/mL | > 50 µg/mL | 3.2 µg/mL (≈ 12.4 µM) | > 2 µM | 2.4 µg/mL (≈ 9.33 µM) | > 50 µg/mL | 1.07 µg/mL (≈ 4.16 µM) | 4 µg/mL (≈ 15.5 µM) | 2 µg/mL (≈ 7.77 µM) | – | 2.6 µg/mL (≈ 10.1 µM) | 7.2 µg/mL (≈ 28 µM) | 3.8 µg/mL (≈ 14.8 µM) | > 50 µg/mL | > 50 µg/mL | > 50 µg/mL | 0.7 µg/mL (≈ 2.72 µM) | 1.6 µg/mL (≈ 6.22 µM) | > 50 µg/mL | CC50 at 72 h [6]: 24.5 µM; IC50 (Sporothrix schenckii): 0.6 µg/mL (≈ 2.33 µM); IC50 (Staphylococcus aureus [3]): 1 µg/mL (≈ 3.89 µM); IC50 [5]: 0.7 µg/mL (≈ 2.72 µM); IC50 (Candida albicans): 2.9 µg/mL (≈ 11.3 µM); IC50 (Cryptococcus neoformans): 0.9 µg/mL (≈ 3.5 µM) |
| COc1ccc(-n2sc3ccccc3c2=O)cc1 | > 50 µg/mL | > 50 µg/mL | 11 µg/mL (≈ 42.7 µM) | 0.7 µg/mL (≈ 2.72 µM) | > 2 µM | 1.9 µg/mL (≈ 7.38 µM) | > 50 µg/mL | 0.73 µg/mL (≈ 2.84 µM) | 0.8 µg/mL (≈ 3.11 µM) | 1.6 µg/mL (≈ 6.22 µM) | – | > 50 µg/mL | 3.5 µg/mL (≈ 13.6 µM) | 1.1 µg/mL (≈ 4.27 µM) | > 50 µg/mL | > 50 µg/mL | 6.9 µg/mL (≈ 26.8 µM) | 0.6 µg/mL (≈ 2.33 µM) | 1.2 µg/mL (≈ 4.66 µM) | > 50 µg/mL | CC50 at 72 h [6]: 32.6 µM; IC50 (Sporothrix schenckii): 0.4 µg/mL (≈ 1.55 µM); IC50 (Staphylococcus aureus [3]): 1.5 µg/mL (≈ 5.83 µM); IC50 [5]: > 50 µg/mL; IC50 (Candida albicans): 2.4 µg/mL (≈ 9.33 µM); IC50 (Cryptococcus neoformans): 0.9 µg/mL (≈ 3.5 µM) |
| COC(=O)[C@H](C)NC(=O)[C@H](C)n1sc2ccccc2c1=O | > 50 µg/mL | > 50 µg/mL | > 50 µg/mL | > 50 µg/mL | > 2 µM | 5.6 µg/mL (≈ 18.2 µM) | > 50 µg/mL | 7.5 µg/mL (≈ 24.3 µM) | > 50 µg/mL | 7.5 µg/mL (≈ 24.3 µM) | – | > 50 µg/mL | > 50 µg/mL | > 50 µg/mL | > 50 µg/mL | > 50 µg/mL | > 50 µg/mL | > 50 µg/mL | 3.5 µg/mL (≈ 11.4 µM) | > 50 µg/mL | IC50 (Staphylococcus aureus [2]): 3.6 µg/mL (≈ 11.7 µM); IC50 (Sporothrix schenckii): > 50 µg/mL; IC50 (Staphylococcus aureus [3]): 3.6 µg/mL (≈ 11.7 µM); IC50 [5]: > 50 µg/mL; IC50 (Candida albicans): > 50 µg/mL; IC50 (Cryptococcus neoformans): > 50 µg/mL |
| O=c1c2ccccc2sn1-c1ccccc1Cl | > 50 µg/mL | > 50 µg/mL | 25 µg/mL (≈ 95.5 µM) | 25 µg/mL (≈ 95.5 µM) | > 2 µM | 12.5 µg/mL (≈ 47.8 µM) | > 50 µg/mL | 12.5 µg/mL (≈ 47.8 µM) | 12.5 µg/mL (≈ 47.8 µM) | 25 µg/mL (≈ 95.5 µM) | 12.5 µg/mL (≈ 47.8 µM) | 12.5 µg/mL (≈ 47.8 µM) | 25 µg/mL (≈ 95.5 µM) | 12.5 µg/mL (≈ 47.8 µM) | – | – | – | – | – | – | – |
| O=c1c2ccccc2sn1-c1ccccc1F | > 50 µg/mL | > 50 µg/mL | 25 µg/mL (≈ 102 µM) | 12.5 µg/mL (≈ 51 µM) | > 2 µM | 12.5 µg/mL (≈ 51 µM) | > 50 µg/mL | 6.25 µg/mL (≈ 25.5 µM) | 12.5 µg/mL (≈ 51 µM) | 25 µg/mL (≈ 102 µM) | 12.5 µg/mL (≈ 51 µM) | 12.5 µg/mL (≈ 51 µM) | 12.5 µg/mL (≈ 51 µM) | 12.5 µg/mL (≈ 51 µM) | – | – | – | – | – | – | – |
